The list is not random: actives were taken first. Their share in the collection is about 3.3%.
PRMT1 FP inh – blocks human protein arginine methyltransferase 1. recombinant PRMT1, activity-based probe fluorescence polarization. hit rate 1.3% among 370,000. AID 652257. inhibition, % at 2.79 µM. Q99873;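 active means inhibition above about 21% made by adding two undisclosed values, limit read from the data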
Target sequence (Q99873 whole entry, looked up): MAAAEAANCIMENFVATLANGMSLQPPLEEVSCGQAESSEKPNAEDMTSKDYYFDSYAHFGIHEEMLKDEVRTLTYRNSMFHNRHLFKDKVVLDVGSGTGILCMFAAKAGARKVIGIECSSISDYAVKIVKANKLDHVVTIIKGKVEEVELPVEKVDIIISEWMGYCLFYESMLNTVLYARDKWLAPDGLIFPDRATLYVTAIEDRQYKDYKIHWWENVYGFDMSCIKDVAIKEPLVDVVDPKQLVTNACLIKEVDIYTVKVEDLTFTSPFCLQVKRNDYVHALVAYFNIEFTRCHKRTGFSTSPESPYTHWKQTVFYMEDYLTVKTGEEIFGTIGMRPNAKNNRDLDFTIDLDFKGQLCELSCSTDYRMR
rCAG RNA binder – molecules binding r(CAG) RNA repeats | r(CAG) RNA repeat, TO-PRO-1 dye displacement fluorescence | inhibition, % at 3 µM | hit rate 1.3% among 370,000 | AID 651821;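 active means inhibition above the plate cutoff, the mean of all test compounds on that plate plus 3 SD, cut at about 35% in these data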;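 further: 0% = DMSO alone and 100% = 100 µM mitoxantrone as full dye displacement; higher means more dye released from RNA so lower well fluorescence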
ABHD4 inh – ABHD4 (mouse) inhibition, primary FP screen; Q8VD66; AID 720543; purified mABHD4, FP-Rh probe fluorescence polarization; hit rate 0.54% among 370,000; inhibition, % at 8.92 µM;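 active means inhibition exceeding the mean over every tested compound plus 3 SD, cut at about 30% in these data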;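 further: 0% = plate median of compound wells and 100% = S159A mutant with DMSO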
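system = mouse ABHD4 enzyme, wild type | medium = HEPES pH 7.0, NaCl, Pluronic buffer | also added = FP-Rh probe | incubation = Enzyme–compound pre-incubation 45 min, then probe 60 min, both 25 °C | technique = fluorescence polarization, excitation 525 nm, emission 598 nm, BODIPY TMR filters | controls = S159A mutant high control, sample median low control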
SIAE inh – inhibitors of human sialic acid acetylesterase SIAE; Q9HAT2; SIAE FP-Rh probe binding, fluorescence polarization; inhibition, % at 9.66 µM; hit rate 0.69% among 370,000; AID 1053197;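 active means inhibition above a cutoff: mean of compounds within the control limits plus 3 SD of those, cut at about 17% in these data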;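 further: 0% = plate median of compound wells and 100% = probe without SIAE protein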
HTRA1 inhibitor – inhibitors of human serine peptidase HTRA1; recombinant HTRA1, FP-rhodamine activity-based probe, fluorescence polarization; inhibition, % at 5.96 µM; hit rate 0.5% among 340,000; AID 504803; in the data active means inhibition above about 36%;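 further: 0% = enzyme with DMSO and 100% = wells lacking enzyme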
rCAG bind conf – r(CAG) RNA repeat binding, confirmation; inhibition, % at 3 µM; shares compounds with rCAG RNA binder; TO-PRO-1 dye displacement fluorescence; hit rate 70% among 4,300;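 active means inhibition above a per-plate cutoff, the mean inhibition of sample wells plus 3 SD, cut at about 35% in these data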;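 further: loss of TO-PRO-1 fluorescence as compound displaces dye from 1x1 AA loop RNA; 0% = DMSO only wells and 100% = 100 µM mitoxantrone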
dCAG dye counter – counter-screen for rCAG RNA binders: DNA CAG dye complex inhibitors. d(CAG) DNA oligo TO-PRO-1 dye displacement, fluorescence. hit rate 94% among 4,300. shares compounds with rCAG RNA binder. inhibition, % at 3 µM. AID 652068;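 active means inhibition above its plate's cutoff, the mean test-well inhibition plus 3 SD, cut at about 4.8% in these data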;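 further: 0% = DNA dye mix with DMSO and 100% = 100 µM mitoxantrone; hits displace the dye from DNA and so lower well fluorescence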
DNA CAG DR – DNA CAG dye complex inhibition, dose response counter-screen; hit rate 20% among 250; IC50, µM; shares compounds with rCAG RNA binder; DNA CAG/GTC duplex TO-PRO-1 dye displacement fluorescence; in the data active means IC50 below about 10 µM
PRMT1 confirm – PRMT1 (human) inhibition, FP confirmation; shares compounds with PRMT1 FP inh; recombinant His-PRMT1, activity-based probe fluorescence polarization; inhibition, % at 2.79 µM; hit rate 42% among 3,300;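 active means mean inhibition across replicates above the hit cutoff derived for the earlier primary screen, cut at about 22% in these data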
mABHD4 conf – ABHD4 (mouse) inhibition, FP confirmation | AID 720658 | shares compounds with ABHD4 inh | inhibition, % at 8.92 µM | hit rate 55% among 1,800 | purified mABHD4, FP-Rh probe fluorescence polarization;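 active means mean inhibition across replicates above the hit cutoff set in the primary screen, cut at about 30% in these data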;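 further: 0% = wild-type ABHD4 with DMSO and 100% = catalytically dead S159A mutant with DMSO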
* hit, by the source's call; . = no result given.

SMILES	PRMT1 FP inh	rCAG RNA binder	ABHD4 inh	SIAE inh	HTRA1 inhibitor	rCAG bind conf	dCAG dye counter	mABHD4 conf	others
O=C(COC(=O)c1ccc(N2CCCC2=O)cc1)c1ccccc1	3	-1	1	-3	2	.	.	.
O=C1N=c2ccccc2=C1c1sc(=O)[nH]c1O	4	2	9	0	.	.	.	.
CCOc1cccc(C=NNc2ccc(S(=O)(=O)Nc3ccccc3C(=O)O)cc2[N+](=O)[O-])c1O	0	76*	62*	-1	14	86*	54*	66*
O=C(O)c1ccc(N/N=C/c2cn(Cc3ccccc3F)c3ccccc23)cc1	18	78*	46*	15	5	81*	45*	69*
O=C(O)c1cc(-c2c[nH]c3ccccc23)nc2ccc3ccccc3c12	4	52*	31*	-3	-10	45*	11*	16
NC(=O)c1c(NC(=S)Nc2ccccc2)sc2c1CCCC2	12	14	16	5	-3	.	.	.
O=C(COc1ccccc1)Nc1nc(-c2cccnc2)cs1	7	7	-8	11	-5	.	.	.
CCOc1cc2c(c3c1C(c1ccccc1)N(S(=O)(=O)c1ccc(C)cc1)C3)C(=O)C=CC2=O (stereo not drawn)	6	60*	48*	5	.	54*	25*	60*
COc1ccc2c(c1OC)C(=O)OC2	-2	0	-6	5	-16	.	.	.
CC1=NN(C(N)=S)C(=O)C1N=Nc1c(Br)cc(Br)cc1Br (stereo not drawn)	2	46*	30*	4	33	43*	13*	57*	DNA CAG DR=>30
COc1ccc(C2=NN(c3ccc(C(=O)O)cc3)C(c3ccc(OC)c(OC)c3)C2)cc1 (stereo not drawn)	0	39*	69*	-8	-2	49*	14*	78*
COc1ccc(C(=O)N2CCC2(C)C(=O)O)cc1C(F)(F)F (stereo not drawn)	3	2	8	-2	.	.	.	.
N#Cc1c(-c2ccccc2)cc(C2CC2)nc1SCC(=O)O	0	14	0	-4	-3	.	.	.
CC(C)C(=O)N(c1cc2sc(=O)oc2c2ccccc12)S(=O)(=O)c1cccs1	81*	77*	42*	11	17	48*	23*	20	PRMT1 confirm=22*
Cc1ccc(CNC(=O)CC(C)S(=O)(=O)c2ccc3c(c2)NC(=O)CO3)cc1 (stereo not drawn)	7	-2	0	2	2	.	.	.
CCCCN1C(=O)C(CC(=O)NCCCN(C)C)CC(C(=O)N(C)C)=C1C (stereo not drawn)	-2	0	6	10	-3	.	.	.
CCCSC1=N/C(=C\c2ccc([N+](=O)[O-])o2)C(=O)S1	29*	40*	38*	15	18	47*	20*	7	DNA CAG DR=>30;PRMT1 confirm=7
Cc1cc(/C=C2\SC(=S)NC2=O)c(C)n1-c1ccc(O)cc1	-5	49*	35*	-9	-18	42*	14*	44*
O=c1oc2c(-c3ccc([N+](=O)[O-])cc3)cc(O)cc2s1	78*	40*	61*	5	24	9	7.7*	-22
COc1ccc(S(=O)(=O)Oc2ccc3ccccc3c2)cc1	-4	0	-17	6	-19	.	.	.
Cc1cc(=O)oc2cc(OCC(=O)OCC(=O)Nc3ccccc3Br)ccc12	2	-3	12	-9	2	.	.	.
O=C(O)c1ccc2nc(-c3ccco3)c(-c3ccco3)nc2c1	55*	42*	63*	6	16	47*	12*	18	PRMT1 confirm=67*
Cc1cccc(CNC(=O)C2CCC(=O)N(CCCc3ccccc3)C2)c1 (stereo not drawn)	4	0	5	-2	-1	.	.	.
c1ccc(NCC2OCc3ccccc3CO2)cc1	-2	3	5	6	2	.	.	.
CC(C)=C1C(=O)NN(c2ccc(F)c(Cl)c2)C1=O	20	83*	32*	4	8	19	6.8*	8
SMILES	PRMT1 FP inh	rCAG RNA binder	ABHD4 inh	SIAE inh	HTRA1 inhibitor	rCAG bind conf	dCAG dye counter	mABHD4 conf	others
C=CCOc1ccc(C=NNc2ccc(S(=O)(=O)Nc3ccccc3C(=O)O)cc2[N+](=O)[O-])cc1OC	0	37*	50*	11	26	95*	80*	59*
O=C(/C=C1\C(=O)Nc2ccccc21)/C=C1\C(=O)Nc2ccccc21	53*	39*	41*	19*	25	32	20*	24	PRMT1 confirm=74*
COC(=O)CN1C(=O)S/C(=C/c2ccc(N3CCCCC3)o2)C1=O	9	9	13	-30	-8	.	.	.
O=C(O)c1cc(N/N=C2/CC(c3ccccc3)Oc3ccccc32)ccc1Cl (stereo not drawn)	6	46*	32*	7	4	62*	22*	72*
Cc1ccc(NS(=O)(=O)c2ccc(Cl)c(N=Nc3c(O)[nH]c(=O)[nH]c3=O)c2)cc1Cl	-3	66*	31*	5	1	76*	36*	48*
S=c1[nH]nc(COc2ccccc2)n1/N=C/c1ccc(Br)s1	26*	44*	-11	8	-14	33	8.1*	.	PRMT1 confirm=12
CC(C)(C)c1ccc(S(=O)(=O)NC(=O)C2(C)CCN2C(=O)Cc2ccc(-c3ccccc3)cc2)cc1 (stereo not drawn)	2	72*	45*	1	.	86*	49*	15
CCC(C)NC(=O)C1(O)c2ccccc2NC(=O)N1c1ccc(C)c(C)c1 (stereo not drawn)	-2	1	-11	-11	3	.	.	.
CCOc1cc(Br)cc(C(c2c(C(=O)O)[nH]c3ccccc23)c2c(C(=O)O)[nH]c3ccccc23)c1O	0	95*	61*	9	18	84*	59*	68*
O=C(NN1C(=O)c2cc(Br)ccc2NC1c1ccccc1Cl)c1ccncc1 (stereo not drawn)	-2	7	-10	-2	-8	.	.	.
O=[N+]([O-])c1c(NCCCO)cc(SCc2ccco2)c2nonc12	64*	47*	54*	-2	11	6	2	16
CC(C)NC(=O)N[C@H]1C[C@@H]2O[C@H](CO)CC[C@@H]2O[C@@H]1CCc1ccc(-c2ccccc2F)cc1	3	3	2	-3	.	.	.	.
Cc1ccc(C(=O)C2CCN(CC(=O)N3CCOCC3)CC2)cc1	3	0	1	-4	.	.	.	.

Source: PubChem BioAssay (The Scripps Research Institute Molecular Screening Center)
